Measurements reported in ChEMBL document CHEMBL4400546, “A Cinchona Alkaloid Antibiotic That Appears To Target ATP Synthase in Streptococcus pneumoniae” (J Med Chem, 2019).
In brackets after ≈: the same amount, converted by molar mass. Values belong to the compound of their own block, whether it stands above or below them.

Columns and labels:
[1] = Mitochondrial toxicity in human HepG2 cells assessed as reduction in cell viability after 24 hrs in presence of galactose by CellTiter-Glo assay; format: cell-based
Procedure, shortened: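 HepG2 cells are grown in DMEM supplemented with 10 mM galactose or 10 mM glucose and treated for 24 h. Viability is read by CellTiter-Glo luminescence. The CC90 is the concentration inhibiting 90% of cell viability, taken from dose–response curves. Oligomycin and tamoxifen serve as controls.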

[2] = Cmax in ICR mouse at 25 mg/kg, po via bolus administration by LC-MS/MS analysis; format: ADME, organism-based; parameters: dose 25 mg/kg, route oral; conditions: in vivo
Procedure, shortened: (§1)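 Single-dose PK in male ICR mice, bolus p.o. 25 mg/kg or i.v. 2.5 mg/kg. Plasma concentration followed over time, n = 3. Parameters derived by noncompartmental analysis of the concentration–time curves. Oral bioavailability calculated from AUC.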

[3] = AUCt in ICR mouse at 25 mg/kg, po via bolus administration by LC-MS/MS analysis; format: ADME, organism-based; conditions: in vivo; procedure, shortened: as §1
[4] = Cytotoxicity against human HepG2 cells assessed as reduction in cell viability after 48 hrs by Alamar Blue assay; format: cell-based
[5] = AUCt in ICR mouse at 2.5 mg/kg, iv by LC-MS/MS analysis; format: ADME, organism-based; conditions: in vivo; procedure, shortened: as §1
[6] = Oral bioavailability in ICR mouse at 25 mg/kg via bolus administration by LC-MS/MS analysis; format: ADME, organism-based; conditions: in vivo
Procedure, shortened: (§2)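 Male ICR mice, single oral bolus at 25 mg/kg. Serum concentration-time profiles (n = 3) analysed by noncompartmental analysis.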

[7] = Cmax in ICR mouse at 2.5 mg/kg, iv by LC-MS/MS analysis; format: ADME, organism-based; parameters: dose 2.5 mg/kg, route intravenous; conditions: in vivo; procedure, shortened: as §1
[8] = Drug metabolism in ICR mouse liver microsomes at 10 uM preincubated with NADPH for 10 mins and measured after 60 mins by LC-MS/MS analysis; format: ADME, Microsome; conditions: read-out: Drug metabolism
[9] = Elimination half life in ICR mouse at 25 mg/kg, po via bolus administration by LC-MS/MS analysis; format: ADME, organism-based; conditions: in vivo, read-out: beta t1/2 (converted); procedure, shortened: as §1
Streptococcus pneumoniae [10] = assay: Antibacterial activity against amoxicillin/penicillin/chloramphenicol/erythromycin/meropenem/cefotaxime-resistant Streptococcus pneumoniae TH2582 (19A) after 20 hrs by CLSI-based microdilution method; format: functional
Streptococcus pneumoniae [11] = assay: Antibacterial activity against amoxicillin/penicillin/erythromycin/ertapenem/moxifloxacin/cefotaxime-resistant Streptococcus pneumoniae TH2889 (6B) after 20 hrs by CLSI-based microdilution method; format: functional
Streptococcus pneumoniae [12] = assay: Antibacterial activity against penicillin/erythromycin/meropenem/tetracycline-resistant Streptococcus pneumoniae TH2863 (19F) after 20 hrs by CLSI-based microdilution method; format: functional
Streptococcus pneumoniae [13] = assay: Antibacterial activity against optochin-resistant Streptococcus pneumoniae R6 expressing atpE G142C mutant after 20 hrs by CLSI-based microdilution method; format: functional; conditions: R6, 20 h
Streptococcus pneumoniae [14] = assay: Bactericidal activity against Streptococcus pneumoniae D39 after 24 hrs; format: functional; conditions: D39, 24 h
[15] = Clearance in ICR mouse at 2.5 mg/kg, iv by LC-MS/MS analysis; format: ADME, organism-based; conditions: in vivo; procedure, shortened: as §1
[16] = Volume of distribution at steady state in ICR mouse at 2.5 mg/kg, iv by LC-MS/MS analysis; format: ADME, organism-based; conditions: in vivo, read-out: Vdss
Procedure, shortened: (§3)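 Male ICR mice, single i.v. bolus at 2.5 mg/kg. Serum concentration-time curves (n = 3) analysed noncompartmentally to give Tmax and steady-state volume of distribution.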

Streptococcus pneumoniae [17] = assay: Antibacterial activity against amoxicillin/penicillin/cefotaxime/erythromycin/tetracycline-resistant Streptococcus pneumoniae TH2784 (19F) after 20 hrs by CLSI-based microdilution method; format: functional
Streptococcus pneumoniae [18] = assay: Antibacterial activity against Streptococcus pneumoniae D39 after 20 hrs by CLSI-based microdilution method; format: functional; conditions: D39, 20 h
[19] = Tmax in ICR mouse at 2.5 mg/kg, iv by LC-MS/MS analysis; format: ADME, organism-based; conditions: in vivo; procedure, shortened: as §3
[20] = Mitochondrial toxicity in human HepG2 cells assessed as reduction in cell viability after 24 hrs in presence of glucose by CellTiter-Glo assay; format: cell-based
Procedure, shortened: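 HepG2 cells grown in DMEM with 10 mM glucose, treated 24 h; viability read by CellTiter-Glo luminescence. Value is the concentration giving 90% loss of viability (CC90) from dose-response curves, top concentration 300 µM.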

Streptococcus pneumoniae [21] = assay: Antibacterial activity against optochin-resistant Streptococcus pneumoniae R6 expressing atpE G145A mutant after 20 hrs by CLSI-based microdilution method; format: functional; conditions: R6, 20 h
[22] = Elimination half life in ICR mouse at 2.5 mg/kg, iv by LC-MS/MS analysis; format: ADME, organism-based; conditions: in vivo, read-out: beta t1/2 (converted); procedure, shortened: as §1
[23] = Tmax in ICR mouse at 25 mg/kg, po via bolus administration by LC-MS/MS analysis; format: ADME, organism-based; conditions: in vivo; procedure, shortened: as §2
Streptococcus pneumoniae [24] = assay: Antibacterial activity against Streptococcus pneumoniae R6 after 20 hrs by CLSI-based microdilution method; format: functional; conditions: R6, 20 h
[25] = Drug level in ICR mouse liver microsomes treated with 6-Cyclobutoxy-(R)-4-[((1S,2S,4S,5E)-5-ethylidene-1-azabicyclo[2.2.2]octan-2-yl)hydroxymethyl]quinoline at 10 uM preincubated with NADPH for 10 mins and measured after 90 mins by LC-MS/MS analysis; format: ADME, Microsome; conditions: 1.5 h
[26] = Drug level in ICR mouse liver microsomes treated with 6-Cyclobutoxy-(R)-4-[((1S,2S,4S,5Z)-5-ethylidene-1-azabicyclo-[2.2.2]octan-2-yl)hydroxymethyl]quinoline at 10 uM preincubated with NADPH for 10 mins and measured after 90 mins by LC-MS/MS analysis; format: ADME, Microsome; conditions: 1.5 h
Staphylococcus aureus = assay: Antibacterial activity against Staphylococcus aureus; format: functional
Streptococcus pneumoniae [27] = assay: Antibacterial activity against Streptococcus pneumoniae; format: functional
Procedure, shortened: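 MIC read per CLSI guidelines as the lowest concentration giving complete inhibition of visible growth. The main screen used strain D39. A further panel covered drug-sensitive, multidrug-resistant and optochin-resistant strains, including R6 carrying atpE point mutations G142C or G145A made by a PCR-based approach.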

[28] = system: Staphylococcus epidermidis; assay: Antibacterial activity against Staphylococcus epidermidis; format: functional
[29] = Elimination half life in human
Enterococcus faecalis = assay: Antibacterial activity against Enterococcus faecalis; format: functional
[30] = Protein binding in plasma (unknown origin); format: ADME, cell-free; conditions: read-out: PPB
[31] = Cmax in human; format: ADME

Compound: CCOc1ccc2nccc([C@@H](O)[C@@H]3C[C@@H]4CCN3C[C@@H]4CC)c2c1 [ETHYLHYDROCUPREINE]
CC90 at 24 h [1]: 300 µM
Cmax [2]: 639 ng/mL
AUC(0-t) [3]: 1570 ng·h/mL
CC50 at 48 h [4]: > 100 µM
AUC(0-t) [5]: 144 ng·h/mL
bioavailability [6]: 109%
Cmax [7]: 375 ng/mL
metabolised at 1 h, 10 µM [8]: 87%
half-life [9]: 60 min
MIC (Streptococcus pneumoniae [10]): 2 µg/mL (≈ 5.87 µM)
MIC (Streptococcus pneumoniae [11]): 2 µg/mL (≈ 5.87 µM)
MIC (Streptococcus pneumoniae [12]): 4 to 8 µg/mL (≈ 11.7 to 23.5 µM)
MIC (Streptococcus pneumoniae [13]): 64 µg/mL (≈ 188 µM)
MBC (Streptococcus pneumoniae [14]): 4 µg/mL (≈ 11.7 µM)
clearance [15]: 274 mL/min/kg
Vd [16]: 12.7 L/kg
MIC (Streptococcus pneumoniae [17]): 2 µg/mL (≈ 5.87 µM)
MIC (Streptococcus pneumoniae [18]): 6 to 12 µM (≈ 2.04 to 4.09 µg/mL)
Tmax [19]: 1.98 min
CC90 at 24 h [20]: 300 µM
MIC (Streptococcus pneumoniae [21]): 16 µg/mL (≈ 47 µM)
half-life [22]: 31.8 min
Tmax [23]: 30 min
MIC (Streptococcus pneumoniae [24]): 2 µg/mL (≈ 5.87 µM)

Compound: C/C=C1\C[N@]2CC[C@H]1C[C@H]2C(=O)c1ccnc2ccc(O)cc12
Drug uptake [25]: Active
Drug uptake [26]: Active

Compound: O=c1cc([C@@H](O)[C@@H]2C[C@@H]3CC[N@@]2C/C3=C\CO)c2cc(OC3CCC3)ccc2[nH]1
Drug uptake [25]: Active
Drug uptake [26]: Active

MIC (Staphylococcus aureus): 16 µg/mL (≈ 42.3 µM)
MIC (Streptococcus pneumoniae [27]): 0.4 to 0.8 µg/mL (≈ 1.06 to 2.11 µM)
MIC [28]: 16 µg/mL (≈ 42.3 µM)
half-life [29]: 20 days
MIC (Enterococcus faecalis): 16 µg/mL (≈ 42.3 µM)
fraction unbound [30]: < 0.02
Cmax [31]: 50 ng/mL
Compound: O[C@@H](c1cc(C(F)(F)F)nc2c(C(F)(F)F)cccc12)[C@H]1CCCCN1 [(S,R)-MEFLOQUINE]

Compound: C/C=C1\C[N@]2CC[C@H]1C[C@H]2[C@H](O)c1ccnc2ccc(O[C@H]3O[C@H](C(=O)O)[C@@H](O)[C@H](O)[C@H]3O)cc12
Drug uptake [25]: Active
Drug uptake [26]: Active

Compound: OC/C=C1\C[N@]2CC[C@H]1C[C@H]2[C@H](O)c1ccnc2ccc(OC3CCC3)cc12
Drug uptake [25]: Active
Drug uptake [26]: Active

Compound: O=C(c1ccnc2ccc(OC3CCC3)cc12)[C@@H]1C[C@@H]2CC[N@@]1C/C2=C\CO
Drug uptake [25]: Active
Drug uptake [26]: Active
